Measured values published in ChEMBL document CHEMBL4610039, “Design, synthesis and apoptosis-related antiproliferative activities of chelidonine derivatives” (Bioorg Med Chem Lett, 2020).
The source made the active and inactive calls. The calls are words filed in the database; no cut-off is given here.

Experiments:
[1] = test system: HCT-116; test: Antiproliferative activity against human HCT116 cells assessed as reduction in cell growth after 72 hrs by MTT assay; type: functional, cell-based; details: HCT-116, 72 h
Summary of the method: (§1)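 Human HepG2, MCF-7, HCT-116 and K562 tumour cells plus normal L-02 hepatocytes and PBMCs were exposed to compounds for 72 h and growth was read by MTT. 5-Fu served as positive control. IC50 is the concentration inhibiting 50% of cell growth, given as mean ± standard deviation of three independent experiments.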

[2] = test system: K562; test: Induction of apoptosis in human K562 cells assessed as early apoptotic cells at 2.20 uM after 48 hrs by annexin V-FITC/propidium iodide staining based flow cytometry (reference value: 2.23%); type: functional
[3] = test system: K562; test: Induction of cell cycle arrest in human K562 cells assessed as accumulation at G1 phase at 2.20 uM after 72 hrs by propidium iodide staining based flow cytometry (reference value: 56.13%); type: functional
Summary of the method: (§2)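 For cell cycle, K562 cells were treated 72 h at 0, 0.55, 1.10 or 2.20 μM, with a solvent control. Cells were stained with PI and G1, S and G2/M fractions determined by flow cytometry.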

[4] = test system: K562; test: Induction of apoptosis in human K562 cells by annexin V-FITC/propidium iodide staining based flow cytometry; type: functional, cell-based
[5] = test system: K562; test: Induction of apoptosis in human K562 cells assessed as late apoptotic cells at 0.55 uM after 48 hrs by annexin V-FITC/propidium iodide staining based flow cytometry (reference value: 0.73%); type: functional
[6] = test system: K562; test: Induction of cell cycle arrest in human K562 cells assessed as accumulation at S phase at 1.10 uM after 72 hrs by propidium iodide staining based flow cytometry (reference value: 35.68%); type: functional; summary of the method: as §2
[7] = test system: K562; test: Induction of mitochondrial membrane potential loss in human K562 cells assessed as cell population with mitochondrial membrane potential collapse at 1.10 uM after 48 hrs by JC1 staining-based flow cytometry analysis (reference value: 7.04%); type: functional
[8] = test system: K562; test: Induction of apoptosis in human K562 cells assessed as reduction in survivin level after 24 hrs by chemiluminescence based protein array analysis; type: functional, cell-based
Summary of the method: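 K562 cells were treated for 24 h, then proteins were extracted and run on a human apoptosis protein array. Chemiluminescent signals were detected with a digital imaging system.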

[9] = test system: PBMC; test: Cytotoxicity against human PBMC assessed as reduction in cell growth after 72 hrs by MTT assay; type: cell-based; summary of the method: as §1
[10] = test system: K562; test: Induction of mitochondrial membrane potential loss in human K562 cells assessed as cell population with intact mitochondrial membrane potential at 0.55 uM after 48 hrs by JC1 staining-based flow cytometry analysis (reference value: 92.94%); type: functional
[11] = test system: K562; test: Induction of cell cycle arrest in human K562 cells assessed as accumulation at G2/M phase at 2.20 uM after 72 hrs by propidium iodide staining based flow cytometry (reference value: 8.19%); type: functional; summary of the method: as §2
[12] = test system: K562; test: Induction of apoptosis in human K562 cells assessed as late apoptotic cells at 1.10 uM after 48 hrs by annexin V-FITC/propidium iodide staining based flow cytometry (reference value: 0.73%); type: functional
[13] = test system: HepG2; test: Antiproliferative activity against human HepG2 cells assessed as reduction in cell growth after 72 hrs by MTT assay; type: functional, cell-based; details: HepG2, 72 h; summary of the method: as §1

With `CN1Cc2c(ccc3c2OCO3)[C@H]2[C@@H](OC(=O)CCCC(=O)OCC#CCOc3no[n+]([O-])c3S(=O)(=O)c3ccccc3)Cc3cc4c(cc3[C@H]21)OCO4` the IC50 [1] was 4.36 µM, the Activity [2] was 24.84% and the Activity [3] was 32.41%. For the same molecule, the Activity [4] was “Dose-dependent effect”, the Activity [5] was 3.47% and the Activity [6] was 52.04%. The Activity [7] was 28.66%, the Activity [8] was “Active” and the IC50 [9] was > 40 µM. For the same molecule, the Activity [10] was 80.71%, the Activity [11] was 7.87% and the Activity [12] was 2.39%. It also gave an IC50 [13] of 3.91 µM.
